# PostGolgi yeast: growth inhibition of a yeast mutant, post-Golgi transport screen; post-Golgi transport phenotypic cell assay; inhibition, % at 10 µM; 98,000 compounds, 0.9% hits;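 also: yeast cells grown in 1536-well plates; yeast grown about 18 h at 30C before absorbance read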
# HePTP inh: human HePTP phosphatase inhibition; AID 521; inhibition, % at 20 µM; 110,000 compounds, 0.64% hits; recombinant HePTP phosphatase activity, OD absorbance; in the data active = inhibition above about 50%
# Target sequence (P35236 whole entry, looked up): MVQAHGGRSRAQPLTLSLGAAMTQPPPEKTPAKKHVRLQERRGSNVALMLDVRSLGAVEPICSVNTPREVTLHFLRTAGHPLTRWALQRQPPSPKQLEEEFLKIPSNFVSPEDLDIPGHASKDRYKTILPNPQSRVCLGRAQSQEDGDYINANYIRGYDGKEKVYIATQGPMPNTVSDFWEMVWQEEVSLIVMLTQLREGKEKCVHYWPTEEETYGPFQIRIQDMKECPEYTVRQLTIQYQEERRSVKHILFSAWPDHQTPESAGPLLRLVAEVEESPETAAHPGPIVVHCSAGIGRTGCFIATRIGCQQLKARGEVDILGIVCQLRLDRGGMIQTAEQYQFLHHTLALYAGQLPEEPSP
# tolC growth inh: blocks growth of E. coli BW25113 tolC mutant; AID 573; 65,000 compounds, 2.2% hits; OD615; growth inhibition, % at 10 µM (by protocol);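 active = growth inhibition at or above a cutoff equal to the mean over every tested compound plus 3 SD, cut at about 60% in these data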;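 also: growth measured after 20 h incubation at 37 °C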
#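 Assay system: tolC-deleted E. coli BW25113. Medium: kanamycin-containing LB broth (50 µg/mL). Dosing: 10 µM final, single dose. Timing: bacterial growth with compound for 20 h at 37 °C. Detection: A615 absorbance measurement. Read-out basis: growth inhibition in percent.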
# E coli WT exp: E. coli BW25113 growth inhibition, expanded screen; OD600 absorbance; growth inhibition, % at 100 µM; 98,000 compounds, 0.15% hits;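 active = growth inhibition above about 50% at one test dose, limit read from the data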;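 also: growth measured after 20 h incubation at 37 °C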
# PLAP activator: human PLAP activation | P05187 | purified PLAP enzyme, luminescent substrate read-out; hits give high values | activation fold at 20 µM | 96,000 compounds, 1.2% hits | AID 696; in the data active = activation fold above about 2
# PostGolgi ctrl: yeast control strain growth, post-Golgi counter-screen. efflux-deficient yeast background strain, growth absorbance A615, 16 h. inhibition, % at 10 µM. 98,000 compounds, 5% hits. AID 738
# Numbers stand for hits; – = inactive; · = no result given. Hits are enriched below; roughly 5.5% of the tested compounds scored in any of these assays. Rule as the data show it, unless noted: active = inhibition above about 30%; inactive = the rest.
SMILES,PostGolgi yeast,HePTP inh,tolC growth inh,E coli WT exp,PLAP activator,PostGolgi ctrl
Cc1ccc(OCC(=O)NN=C2c3ccccc3-c3ccccc32)cc1,–,·,·,–,–,–
Cc1cccc(NC(=O)CC2S/C(=N\N=C\c3cccc(O)c3)NC2=O)c1C (stereo unspecified),·,–,·,·,·,·
CC1CCC(N2CCN(C3CCN(Cc4ccccc4)CC3)CC2)CC1 (stereo unspecified),·,–,·,·,·,·
COc1ccc(C(=O)CSc2nnc(-c3ccc(C)cc3)o2)cc1,–,–,·,–,–,–
CN1CCN(CC(=O)N2c3ccccc3C(C)(c3ccc(Cl)cc3)CC2(C)C)CC1 (stereo unspecified),–,·,·,–,–,39
O=C(CSc1nnnn1-c1ccccc1)Nc1ccccc1O,·,–,·,·,·,·
COc1ccc(OC)c(NC(=O)Cc2coc3ccc4ccccc4c23)c1,–,·,·,–,–,35.1
O=C(Nc1nc(-c2ccccn2)cs1)c1ncc(Cl)c(Cl)c1Cl,82.5,·,·,–,–,38.7
O=C(O)C1C2CCC(O2)C1C(=O)NCCC1=CCCCC1 (stereo unspecified),–,–,–,–,–,30
CC(=O)Nc1cccc(-c2csc(Nc3cc(C)ccn3)n2)c1,–,·,·,–,–,31
O=C1CC(NCCc2ccc(Cl)cc2)C(=O)N1c1ccc(Br)cc1 (stereo unspecified),·,–,·,·,·,·
CC(=O)Nc1ccccc1NC(=O)c1cccc(F)c1,·,–,·,·,·,·
O=C(NNc1ccc(C2CCCCC2)cc1)C(O)(c1ccccc1)c1cccs1 (stereo unspecified),–,·,·,–,–,46
CCOc1nc(SCCOc2ccccc2)nc(N(C)C)n1,40.7,–,–,–,–,–
FC(F)Sc1ccc(NC(=S)NCC2CCCCC2)cc1,36.4,·,·,–,–,38.2
N#C/C(=N\Nc1c(Cl)cccc1Cl)C(=O)NN,–,·,·,–,–,–
OC(CSc1c(Cl)cccc1Cl)CN1CCN(c2ccc(F)cc2)CC1 (stereo unspecified),–,·,·,–,–,37
CC(=O)Nc1ccc(OC(=O)c2c(F)cccc2F)cc1,·,89.5,·,·,·,·
CC1=CC(C)(C)N(C(=O)c2ccccc2)c2ccc(C)cc21,–,·,·,–,–,–
O=C(c1ccco1)N(Cc1ccc([N+](=O)[O-])cc1)c1ccc(Br)cc1,–,·,·,–,–,45
CCOc1cc(CNc2ncnc3nc[nH]c23)ccc1OC,–,–,–,–,2.2,–
Cc1ccc2c(c1)cc(CN(Cc1ccco1)S(=O)(=O)c1ccccc1)c1nnnn12,–,–,–,–,–,45
CCCc1cc(=O)oc2cc(OCC(=O)c3ccccc3)ccc12,·,–,·,·,·,·
CCC(C)(C)NC(=O)CN(C(=O)CNS(=O)(=O)c1ccc(C)cc1)c1ccc2c(c1)OCCO2,–,–,–,–,2,–
CC1=CC(=C2C(=O)c3ccccc3C2=O)C=C(C)N1Cc1ccco1,–,–,–,–,–,37
SMILES,PostGolgi yeast,HePTP inh,tolC growth inh,E coli WT exp,PLAP activator,PostGolgi ctrl
COC(=O)c1cc(NC(=O)C(Sc2ccccc2)c2ccccc2)cc(C(=O)OC)c1 (stereo unspecified),·,–,·,·,·,·
CN(CC(=O)Nc1ccccc1N1CCOCC1)S(=O)(=O)c1ccc(F)cc1,–,·,·,–,–,31
Cc1ccc(S(=O)(=O)NCCNc2ccc([N+](=O)[O-])cc2C(F)(F)F)cc1,–,·,·,–,–,39.6
COc1cc(NC(=O)/C=C/c2ccc(OC)c(Br)c2)c(OC)cc1Cl,·,–,·,·,·,·
CCOC(=O)Cc1cc(=O)[nH]c(Nc2nc3ccccc3o2)n1,–,–,–,–,–,–
CCOC(=O)/C(N=Nc1cc(C(=O)OC)cc(C(=O)OC)c1)=C(/C)O,·,–,·,·,·,·
CCOc1cc(C2C(C(=O)OC)=C(C)NC3=C2C(=O)CC(C)(C)C3)ccc1OC(=O)C1CC1 (stereo unspecified),·,–,·,·,·,·
COc1cc(/C=N/NC(=O)CC(=O)NC(C)C)cc(OC)c1OC,·,–,·,·,·,·
CCCc1cc(-c2[nH]ncc2-c2ccc3c(c2)OCCCO3)c(O)cc1O,–,–,100.0,–,2.6,–
COc1ccc(OC)c(C2=C/C(=C/c3cccc(OC)c3O)C(=O)O2)c1,·,–,·,·,·,·
Nc1cccc(-c2nc3ccccc3s2)c1,–,·,·,–,–,31.0
COc1ccc(-n2c(COc3cccc(C)c3)nnc2SCC(=O)NCc2ccco2)cc1,–,–,–,–,–,–
O=C1CC(c2ccc(Cl)c(Cl)c2)CC(O)=C1C=NCCN1CCNCC1 (stereo unspecified),–,–,–,–,–,37
O=C(CSc1nc2ccccc2s1)CSc1nc2ccccc2s1,–,–,·,–,–,–
Cc1ccc(Cn2ccc(NC(=O)c3cc(-c4ccc5c(c4)OCO5)on3)n2)cc1,–,–,–,–,–,34.6
Cc1nc2ccc(NC(=O)c3cccs3)cc2c(=O)n1Cc1ccc(Cl)cc1,–,·,·,–,–,32
O=C(CN1CCN(C(c2ccccc2)c2ccccc2)CC1)NC(=O)NCc1ccco1,–,–,–,–,–,36
CCc1cc(-c2n[nH]c(C)c2Oc2ccc(C(C)C)cc2)c(O)cc1O,–,·,·,–,–,87
Cc1ccc2cccc(S(=O)(=O)N3CCN(c4cccc(Cl)c4)CC3)c2n1,–,–,–,–,–,57.4
CC(C(=O)Nc1ccc(-c2nc3ccccc3o2)cc1)(c1ccccc1)c1ccccc1,·,–,·,·,·,·
c1cncc(-c2nc(-c3cccs3)cs2)c1,–,–,–,–,–,–
Cc1ccc(NC(=O)C2CC(=O)N(c3cc(C)ccc3C)C2)cc1 (stereo unspecified),·,–,·,·,·,·
CCOC(=O)C(=CNc1ccc(C(N)=O)cc1)C(=O)OCC,·,–,·,·,·,·
O=C(CCCOc1ccc(Cl)cc1Cl)Nc1ccccn1,·,–,·,·,·,·
CN(C1=C(N2CCCCC2)C(=O)c2ccccc2C1=O)c1ccccc1,–,·,·,–,–,33
SMILES,PostGolgi yeast,HePTP inh,tolC growth inh,E coli WT exp,PLAP activator,PostGolgi ctrl
CCOc1cc(S(=O)(=O)N2CCCCCC2)ccc1F,–,·,·,–,–,–
CCC(Oc1ccccc1)C(=O)Nc1sc(C)c(C)c1C(=O)OC (stereo unspecified),·,–,·,·,·,·
O=C(c1ccccc1)N1CCC(c2nc3c(nnn3Cc3ccco3)c(=O)[nH]2)CC1,–,·,·,–,–,–
CS(=O)(=O)N1CCN(Cc2ccccc2F)CC1,·,–,·,·,·,·
C/C(=N/NC(=O)C1C(=O)NCC1c1ccccc1)c1ccc2c(c1)CCCC2 (stereo unspecified),·,–,·,·,·,·
O=C1/C(=C\c2cccs2)SC(=S)N1c1cccc(Br)c1,·,–,·,·,·,·
CC1CCN(C(=O)c2cncc(Br)c2)CC1,·,–,·,·,·,·
O=C(N/N=C/CCc1ccccc1)c1cccc([N+](=O)[O-])c1,·,–,·,·,·,·
CCCCCCOC(=O)C[N+](C)(C)CCOC1CC2CCC1(C)C2(C)C (stereo unspecified),–,·,·,–,–,36.8
CC(CCc1ccccc1)NC(=O)/C=C/c1ccccc1 (stereo unspecified),–,·,·,–,–,40
CCOc1ccc(Nc2cc(C)nc(-n3nc(C)cc3C)n2)cc1,–,–,72,–,–,–
O=C1c2cccc3cccc(c23)C(=O)N1CC1CCN(S(=O)(=O)c2cccs2)CC1,·,–,·,·,·,·
CC(C)C(NS(=O)(=O)c1cccc2nsnc12)C(=O)Nc1nc2ccc(Cl)cc2s1 (stereo unspecified),–,·,·,–,–,47
CCOC(=O)CC(=O)CSc1nnc2c(n1)[nH]c1ccccc12,–,–,–,–,–,45.0
CCOCCCNC(=O)c1ccc(CS(=O)(=O)Cc2cccc(C)c2)o1,–,–,–,–,–,32.7

# Screening results as filed in PubChem BioAssay.
